# Data: paper PMC10947042 (Chemmedchem, 2022)
# Tests used:
# [1] = test system: dynamin I; assay: Malachite Green GTPase assay, dynamin I; type: biochemical, sheep; conditions: increasing GTP or phospholipid (PS) concentration, Figure 2
# In short: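 GTP 0.3 mM, PS liposomes ~4 μg/ml (GTP or PS varied). Compound present; 30 min, 37 °C; EDTA stop; malachite green A650 against phosphate standard. Basal subtracted; Michaelis‑Menten and Lineweaver‑Burk fits.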
# [2] = test system: Swiss 3T3 cells; assay: Receptor-mediated endocytosis assay, Swiss 3T3 cells; type: cell-based
# In short: (§1)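 Cells grown in DMEM/10 % FCS, then serum‑free DMEM for 16 h. Compound added 30 min (final DMSO ≤1 %), then Tfn‑TxR (final 5.0 μg/mL) or EGF‑TxR (final 1.0 μg/mL) as applicable, 10 min at 37 °C. Surface ligand stripped with ice‑cold acid wash (pH 2.8), 4 % PFA fix, DAPI stain, fluorescence microscopy. Quantified as integrated intensity per cell, % of vehicle control.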
# [3] = test system: HER14 cells; assay: Receptor-mediated endocytosis assay, HER14 cells; type: cell-based
# In short: as §1
# [4] = test system: B104 cells; assay: Receptor-mediated endocytosis assay, B104 cells; type: cell-based
# In short: as §1
# [5] = test system: B35 cells; assay: Receptor-mediated endocytosis assay, B35 cells; type: cell-based
# In short: as §1
# [6] = test system: HeLa cells; assay: Receptor-mediated endocytosis assay, HeLa cells; type: cell-based
# In short: as §1
# [7] = test system: COS7 cells; assay: Receptor-mediated endocytosis assay, COS7 cells; type: cell-based; conditions: at up to 300 μM
# In short: as §1
# [8] = test system: dynamin I; conditions: read-out: IC50 for dynamin I inhibition; in vitro dynamin I GTPase; cited from earlier work
# [9] = test system: dyn II; conditions: read-out: dyn II IC50; cited from earlier work
# [10] = Solubility in the buffer solution; type: physicochemical
# [11] = Rat blood plasma stability; type: in vitro ADME; conditions: 5 % rat blood plasma, Figure 3E
# [12] = test system: A431 cells; assay: Receptor-mediated endocytosis assay, A431 cells; type: cell-based; conditions: 30 μM, data not shown
smiles,measurement,setting,value
"N#CC(=Cc1ccc(O)c(O)c1)C(=O)NCCCNC(=O)C(C#N)=Cc1ccc(O)c(O)c1 [Compound 2, 2‐Cyano‐N‐{3‐[2‐cyano‐3‐(3,4‐dihydroxyphenyl)acryloylamino]propyl}‐3‐(3,4‐dihydroxyphenyl)acrylamide]",mode of dynamin inhibition,[1],non‐GTP and non‐lipid dependent manner
same,endocytosis block (TxR‐Tfn uptake),[2]; 100 μM,essentially complete
same,endocytosis block,"[3]; 100 μM, not shown",essentially complete
same,endocytosis block,"[4]; 100 μM, not shown",essentially complete
same,endocytosis block,[5]; at up to 300 μM,largely ineffective
same,effect on EGF‐TxR uptake (CME),[6]; 100 μM,no effect on CME
same,endocytosis block,[6]; at up to 300 μM,largely ineffective
same,endocytosis block,[7],largely ineffective
same,IC50,[8],1700 ± 2000 nM
same,IC50,[9],500 nM
"CC(=O)Oc1ccc(C=C(C#N)C(=O)NCCCNC(=O)C(C#N)=Cc2ccc(OC(C)=O)c(OC(C)=O)c2)cc1OC(C)=O [Compound 3, Acetic acid 2‐acetoxy‐5‐(2‐cyano‐2‐{3‐[2‐cyano‐3‐(3,4‐diacetoxyphenyl)acryloylamino]propylcarbamoyl}vinyl)phenyl ester]",solubility in the buffer solution / under physiological conditions,[10],insoluble
"CCC(=O)Oc1ccc(C=C(C#N)C(=O)NCCCNC(=O)C(C#N)=Cc2ccc(OC(=O)CC)c(OC(=O)CC)c2)cc1OC(=O)CC [Compound 4, Propionic acid 5‐(2‐{3‐[3‐(3,4‐bis‐propionyloxyphenyl)‐2‐cyanoacryloylamino]propylcarbamoyl}‐2‐cyanovinyl)‐2‐propionyloxyphenyl ester]",time until hydrolysis was complete,[11],≈ 60 min
same,transferrin and EGF uptake (where applicable),"[2]; 30 μM, data not shown",inhibited transferrin and EGF uptake
same,transferrin and EGF uptake (where applicable),"[3]; 30 μM, data not shown",inhibited transferrin and EGF uptake
same,transferrin and EGF uptake (where applicable),"[4]; 30 μM, data not shown",inhibited transferrin and EGF uptake
same,transferrin and EGF uptake (where applicable),[12],inhibited transferrin and EGF uptake
same,transferrin and EGF uptake (where applicable),"[5]; 30 μM, data not shown",inhibited transferrin and EGF uptake
same,effect on EGF‐TxR uptake (CME),[6]; 30 μM,marked reduction in CME
"CCCCCC(=O)Oc1ccc(C=C(C#N)C(=O)NCCCNC(=O)C(C#N)=Cc2ccc(OC(=O)CCCCC)c(OC(=O)CCCCC)c2)cc1OC(=O)CCCCC [Compound 8, Hexanoic acid 5‐(2‐{3‐[3‐(3,4‐bis‐hexanoyloxyphenyl)‐2‐cyanoacryloylamino]‐propylcarbamoyl}‐2‐cyanovinyl)‐2‐hexanoyloxyphenyl ester]",solubility in the buffer solution / under physiological conditions,[10],insoluble
"CC(C)(C)C(=O)Oc1ccc(C=C(C#N)C(=O)NCCCNC(=O)C(C#N)=Cc2ccc(OC(=O)C(C)(C)C)c(OC(=O)C(C)(C)C)c2)cc1OC(=O)C(C)(C)C [Compound 9, 2,2‐Dimethylpropionic acid 5‐[2‐(3‐{3‐[3,4‐bis‐(2,2‐dimethylpropionyloxy)phenyl]‐2‐cyanoacryloylamino}propylcarbamoyl)‐2‐cyanovinyl]‐2‐(2,2‐dimethylpropionyloxy)phenyl ester]",solubility in the buffer solution / under physiological conditions,[10],insoluble
